Test results: ChEMBL document CHEMBL1926518, “Synthesis of macrolones with central piperazine ring in the linker and its influence on antibacterial activity” (2011)
Converted amounts (≈) assume the structure as drawn.

Columns and labels:
Type in all cases: functional
[1] = system: Staphylococcus aureus; assay: Antibacterial activity against erythromycin-sensitive Staphylococcus aureus ATCC 13709 by broth microdilution technique
Method in brief: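 MIC by broth microdilution per CLSI guidelines with doubling dilutions of compounds. Before testing, staphylococci were grown on Mueller–Hinton agar. Values reported in µg/mL.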

[2] = system: Streptococcus pneumoniae; assay: Antibacterial activity against erythromycin-sensitive Streptococcus pneumoniae SP030 by broth microdilution technique
Method in brief: (§1)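 Streptococcal MICs by CLSI broth microdilution with doubling dilutions, but with 5% horse serum in the medium in place of lysed blood. Before testing, strains were grown on Columbia agar with 5% sheep blood. Values reported in µg/mL.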

[3] = system: Streptococcus pyogenes; assay: Antibacterial activity against erythromycin-sensitive Streptococcus pyogenes 3565 by broth microdilution technique; method in brief: as §1
[4] = system: Staphylococcus aureus; assay: Antibacterial activity against inducible macrolide, licosamide and streptogramin-resistant Staphylococcus aureus 90256/97 by broth microdilution technique
Method in brief: (§2)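 MICs were determined by CLSI broth microdilution, with double dilutions of compound. Staphylococci were grown on Mueller–Hinton agar before testing. Results are given in µg/mL.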

[5] = system: Streptococcus pneumoniae; assay: Antibacterial activity against inducible macrolide-resistant, constitutive licosamide and streptogramin-resistant Streptococcus pneumoniae 134 GR-Micro by broth microdilution technique
Method in brief: (§3)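 MICs were determined by CLSI broth microdilution, with double dilutions of compound. In the streptococcal medium, 5% horse serum replaced lysed blood. Streptococci were grown on Columbia agar with 5% sheep blood before testing. Results are given in µg/mL.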

[6] = system: Streptococcus pyogenes; assay: Antibacterial activity against inducible macrolide, licosamide and streptogramin-resistant Streptococcus pyogenes Finland 11 by broth microdilution technique; method in brief: as §3
[7] = system: Staphylococcus aureus; assay: Antibacterial activity against constitutive macrolide, licosamide and streptogramin-resistant Staphylococcus aureus PK2 by broth microdilution technique; method in brief: as §2
[8] = system: Streptococcus pneumoniae; assay: Antibacterial activity against constitutive macrolide, licosamide and streptogramin-resistant Streptococcus pneumoniae 58 Spain by broth microdilution technique; method in brief: as §3
[9] = system: Streptococcus pyogenes; assay: Antibacterial activity against constitutive macrolide, licosamide and streptogramin-resistant Streptococcus pyogenes 166 GR-Micro by broth microdilution technique; method in brief: as §3
[10] = system: Staphylococcus aureus; assay: Antibacterial activity against efflux-mediated macrolide-resistant Staphylococcus aureus PK1 by broth microdilution technique; method in brief: as §2
[11] = system: Streptococcus pneumoniae; assay: Antibacterial activity against efflux-mediated macrolide-resistant Streptococcus pneumoniae Ci137 by broth microdilution technique; method in brief: as §3
[12] = system: Streptococcus pyogenes; assay: Antibacterial activity against efflux-mediated macrolide-resistant Streptococcus pyogenes 3 Finland by broth microdilution technique; method in brief: as §3
[13] = system: Haemophilus influenzae; assay: Antibacterial activity against Haemophilus influenzae ATCC 49247 by broth microdilution technique
Method in brief: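 MIC by broth microdilution per CLSI guidelines with doubling dilutions of compounds. Before testing, organisms were grown on Mueller-Hinton chocolate agar. Values reported in µg/mL.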

[14] = system: Moraxella catarrhalis; assay: Antibacterial activity against Moraxella catarrhalis ATCC 23246 by broth microdilution technique
Method in brief: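 MIC by broth microdilution per CLSI guidelines with doubling dilutions of compounds. Before testing, organisms were grown on Columbia agar with 5% sheep blood. Values reported in µg/mL.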

SMILES | MIC [1] [µg/mL] | MIC [2] [µg/mL] | MIC [3] [µg/mL] | MIC [4] [µg/mL] | MIC [5] [µg/mL] | MIC [6] [µg/mL] | MIC [7] [µg/mL] | MIC [8] [µg/mL] | MIC [9] [µg/mL] | MIC [10] [µg/mL] | MIC [11] [µg/mL] | MIC [12] [µg/mL] | MIC [13] [µg/mL] | MIC [14] [µg/mL]
CCOC(=O)c1cn(CC)c2ccc(CCCN3CCN(CCC(=O)O[C@H]4[C@H](C)O[C@@H](O[C@H]5[C@H](C)[C@@H](O[C@@H]6O[C@H](C)C[C@H](N(C)C)[C@H]6O)[C@](C)(O)C[C@@H](C)CN(C)[C@H](C)[C@@H](OC)[C@](C)(O)[C@@H](CC)OC(=O)[C@@H]5C)C[C@@]4(C)OC)CC3)cc2c1=O | 4 (≈ 3.37 µM) | ≤ 0.125 | ≤ 0.125 | > 64 | 32 (≈ 26.9 µM) | 2 (≈ 1.68 µM) | > 64 | 8 (≈ 6.73 µM) | > 64 | > 64 | 2 (≈ 1.68 µM) | 2 (≈ 1.68 µM) | 32 (≈ 26.9 µM) | 0.25 (≈ 0.21 µM)
CC[C@H]1OC(=O)[C@H](C)[C@@H](O[C@H]2C[C@@](C)(OC)[C@@H](OC(=O)CCN3CCN(CCCc4ccc5c(c4)c(=O)c(C(=O)O)cn5CC)CC3)[C@H](C)O2)[C@H](C)[C@@H](O[C@@H]2O[C@H](C)C[C@H](N(C)C)[C@H]2O)[C@](C)(O)C[C@@H](C)CN(C)[C@H](C)[C@@H](OC)[C@]1(C)O | ≤ 0.125 | ≤ 0.125 | ≤ 0.125 | 4 (≈ 3.45 µM) | 16 (≈ 13.8 µM) | ≤ 0.125 | > 64 | ≤ 0.125 | 32 (≈ 27.6 µM) | 0.25 (≈ 0.215 µM) | ≤ 0.125 | ≤ 0.125 | 1 (≈ 0.862 µM) | 0.5 (≈ 0.431 µM)
CC[C@H]1OC(=O)[C@H](C)[C@@H](O[C@H]2C[C@@](C)(OC)[C@@H](O)[C@H](C)O2)[C@H](C)[C@@H](O[C@@H]2O[C@H](C)C[C@H](N(C)C)[C@H]2O)[C@](C)(OC)C[C@@H](C)C(=O)[C@H](C)[C@@H](O)[C@]1(C)O [CLARITHROMYCIN] | 0.25 (≈ 0.334 µM) | ≤ 0.125 | ≤ 0.125 | > 64 | > 64 | 1 (≈ 1.34 µM) | > 64 | > 64 | > 64 | 32 (≈ 42.8 µM) | 4 (≈ 5.35 µM) | 4 (≈ 5.35 µM) | 8 (≈ 10.7 µM) | ≤ 0.125
CC[C@H]1OC(=O)[C@H](C)[C@@H](O[C@H]2C[C@@](C)(OC)[C@@H](OCCCN3CCN(C/C=C/c4ccc5c(c4)c(=O)c(C(=O)O)cn5CC)CC3)[C@H](C)O2)[C@H](C)[C@@H](O[C@@H]2O[C@H](C)C[C@H](N(C)C)[C@H]2O)[C@](C)(O)C[C@@H](C)CN(C)[C@H](C)[C@@H](O)[C@]1(C)O | 2 (≈ 1.77 µM) | ≤ 0.125 | ≤ 0.125 | > 64 | > 64 | 1 (≈ 0.885 µM) | > 64 | 32 (≈ 28.3 µM) | 64 (≈ 56.6 µM) | 8 (≈ 7.08 µM) | 8 (≈ 7.08 µM) | 4 (≈ 3.54 µM) | 16 (≈ 14.2 µM) | 0.5 (≈ 0.442 µM)
CCOC(=O)c1cn(CC)c2ccc(CCCN3CCN(CCC(=O)O[C@H]4[C@H](C)O[C@@H](O[C@H]5[C@H](C)[C@@H](O[C@@H]6O[C@H](C)C[C@H](N(C)C)[C@H]6O)[C@](C)(O)C[C@@H](C)CN(C)[C@H](C)[C@@H](O)[C@](C)(O)[C@@H](CC)OC(=O)[C@@H]5C)C[C@@]4(C)OC)CC3)cc2c1=O | 1 (≈ 0.851 µM) | ≤ 0.125 | ≤ 0.125 | > 64 | ≤ 0.125 | ≤ 0.125 | > 64 | ≤ 0.125 | 32 (≈ 27.2 µM) | 64 (≈ 54.5 µM) | ≤ 0.125 | 0.5 (≈ 0.426 µM) | 2 (≈ 1.7 µM) | 0.25 (≈ 0.213 µM)
CCOC(=O)c1cn(CC)c2ccc(C#CCN3CCN(CCC(=O)O[C@H]4[C@H](C)O[C@@H](O[C@H]5[C@H](C)[C@@H](O[C@@H]6O[C@H](C)C[C@H](N(C)C)[C@H]6O)[C@](C)(O)C[C@@H](C)CN(C)[C@H](C)[C@@H](O)[C@](C)(O)[C@@H](CC)OC(=O)[C@@H]5C)C[C@@]4(C)OC)CC3)cc2c1=O | 1 (≈ 0.854 µM) | ≤ 0.125 | ≤ 0.125 | > 64 | ≤ 0.125 | ≤ 0.125 | > 64 | ≤ 0.125 | 32 (≈ 27.3 µM) | 16 (≈ 13.7 µM) | ≤ 0.125 | ≤ 0.125 | 4 (≈ 3.42 µM) | 1 (≈ 0.854 µM)
CCOC(=O)c1cn(CC)c2ccc(C#CCN3CCN(CCC(=O)O[C@H]4[C@H](C)O[C@@H](O[C@H]5[C@H](C)[C@@H](O[C@@H]6O[C@H](C)C[C@H](N(C)C)[C@H]6O)[C@](C)(O)C[C@@H](C)CN(C)[C@H](C)[C@@H](OC)[C@](C)(O)[C@@H](CC)OC(=O)[C@@H]5C)C[C@@]4(C)OC)CC3)cc2c1=O | 4 (≈ 3.38 µM) | ≤ 0.125 | ≤ 0.125 | > 64 | 0.5 (≈ 0.422 µM) | 0.25 (≈ 0.211 µM) | > 64 | 1 (≈ 0.844 µM) | 32 (≈ 27 µM) | > 64 | ≤ 0.125 | 1 (≈ 0.844 µM) | 32 (≈ 27 µM) | 8 (≈ 6.75 µM)
CC[C@H]1OC(=O)[C@H](C)[C@@H](O[C@H]2C[C@@](C)(OC)[C@@H](OC(=O)CCN3CCN(CC#Cc4ccc5c(c4)c(=O)c(C(=O)O)cn5CC)CC3)[C@H](C)O2)[C@H](C)[C@@H](O[C@@H]2O[C@H](C)C[C@H](N(C)C)[C@H]2O)[C@](C)(O)C[C@@H](C)CN(C)[C@H](C)[C@@H](OC)[C@]1(C)O | 0.25 (≈ 0.216 µM) | ≤ 0.125 | ≤ 0.125 | 8 (≈ 6.92 µM) | 8 (≈ 6.92 µM) | ≤ 0.125 | > 64 | 4 (≈ 3.46 µM) | 16 (≈ 13.8 µM) | 0.5 (≈ 0.432 µM) | ≤ 0.125 | ≤ 0.125 | 1 (≈ 0.865 µM) | 0.5 (≈ 0.432 µM)
CCOC(=O)c1cn(CC)c2ccc(C#CCN3CCN(C(=O)OC(C)(C)C)CC3)cc2c1=O | > 64 | > 64 | > 64 | > 64 | > 64 | > 64 | > 64 | > 64 | > 64 | > 64 | > 64 | > 64 | > 64 | > 64
CCOC(=O)c1cn(C2CC2)c2ccc(C#CCN3CCN(C(=O)OC(C)(C)C)CC3)cc2c1=O | > 64 | > 64 | > 64 | > 64 | > 64 | > 64 | > 64 | > 64 | > 64 | > 64 | > 64 | > 64 | > 64 | > 64
